# Sampled rows, rich in hits. Any-hit rate of the full collection: about 1.3%.
# S1P4 antag = S1P4 receptor antagonists, primary screen, cell-based. actives 0.26% (n = 220,000). Sphingosine 1-phosphate receptor 4 (Homo sapiens), O95977. S1P4-expressing cells, antagonist mode, reporter read-out. inhibition, % at 4.98 µM; in the data active means inhibition above about 29%;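 further: 0% = wells stimulated with agonist and 100% = vehicle wells without agonist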
# MDM2 E3 inh = MDM2-luciferase reporter signal enhancers, primary screen, MDM2 E3 ligase inhibitor project, cell-based, luminescence, 1536-well; AID 1230, 2008; cell-based MDM2 ubiquitination luciferase reporter, 2 h; 0 = plate control, 100 = twice control, blank-subtracted; signal enhancement, % at 5 µM; actives 0.11% (n = 210,000); E3 ubiquitin-protein ligase Mdm2 (Homo sapiens), Q00987;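 active means signal enhancement of 30% or more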;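 further: luminescence tracks abundance of the self-degrading MDM2-luciferase fusion protein; higher signal means inhibition of MDM2 E3 ligase activity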
#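 test system = mammalian cells stably expressing self-ubiquitinating, self-degrading MDM2 E3–luciferase fusion | quantity = 2000 cells/well | incubation = cell settling 4 h, compound treatment 2 h, both 37 °C | signal = luminescence with SteadyLite reagent, 15 min at room temperature | evaluation = % enhancement relative to plate controls after blank subtraction | benchmarks = plate controls and plate blanks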
# S1P3 antagonist = S1P3 receptor antagonists, primary screen, cell-based; CHO S1P3 NFAT-BLA reporter, FRET fluorescence, antagonist mode; AID 485, 2006; inhibition, % at 4.98 µM; actives 0.27% (n = 170,000);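 active means inhibition above the plate cutoff, the mean inhibition of test wells on that plate plus 3 SD, cut at about 28% in these data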;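 further: cells challenged with S1P at its EC80 of 0.8 µM; blue over green emission ratio from cleaved BLA substrate after 4 h stimulation; 0% = S1P-stimulated wells and 100% = unstimulated DMSO-only wells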
# Target sequence (Q99500 whole entry, looked up): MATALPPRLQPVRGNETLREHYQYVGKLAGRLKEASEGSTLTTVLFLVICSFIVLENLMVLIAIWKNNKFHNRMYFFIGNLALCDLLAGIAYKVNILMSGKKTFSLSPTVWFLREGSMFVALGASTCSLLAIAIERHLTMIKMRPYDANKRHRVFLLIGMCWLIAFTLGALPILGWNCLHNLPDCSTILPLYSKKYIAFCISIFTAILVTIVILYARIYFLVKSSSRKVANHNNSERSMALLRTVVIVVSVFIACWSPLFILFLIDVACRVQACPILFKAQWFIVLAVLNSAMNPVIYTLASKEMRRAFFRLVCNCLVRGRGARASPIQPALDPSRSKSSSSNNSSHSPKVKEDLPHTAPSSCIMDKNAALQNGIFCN
# S1P4 ag = S1P4 receptor agonists, primary screen, cell-based. Sphingosine 1-phosphate receptor 4 (Homo sapiens), O95977. S1P4-expressing cell line, agonist reporter assay. activation, % at 4.98 µM. actives 0.35% (n = 220,000). AID 1509, 2009; in the data active means activation above about 11%;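 further: 0% = DMSO vehicle and 100% = reference agonist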
# Hsp70 activator = Hsp70 transcriptional activators, primary screen, cell-based, HeLa, Hsp70 promoter luciferase, luminescence, 10 µM. activation, % at 10 µM. actives 0.04% (n = 200,000). HeLa Hsp70 promoter luciferase reporter; scaled: vehicle 0, proteasome-inhibitor control 100%;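 active means activation above the mean across all tested compounds plus 3 SD, cutoff set per campaign, cut at about 5.5% in these data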;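 further: 100% = MG132 at 30 µM as the positive control and 0% = DMSO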
# Dynein transport = inhibitors of GR-EGFP nuclear translocation, primary screen, dynein cargo transport inhibitor project, imaging, high-content, 3617.4 mouse cells; test concentration mostly 20 µM; stimulated with dexamethasone, 1 µM; active compounds read low; z-score, hits read low; actives 0.47% (n = 220,000);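 active means plate z-score of nuclear minus cytoplasmic receptor signal below a set negative limit, without overly bright fluorescence or cell loss, cut at about -3.5 in these data, passing the limit was not always enough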;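 further: z-score of nuclear minus cytoplasmic ring GR-EGFP intensity difference per well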
#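 Medium: Induction medium lacking tetracycline, stripped serum | Probe or stimulus: 1.0 µM final dexamethasone stimulus | Schedule: 48 h induction, then 1 h compound, then 30 min agonist, 37 °C | Signal: Automated 10x imaging of fixed Hoechst-stained cells | Evaluation: Per-cell GR-EGFP intensity, nucleus versus surrounding cytoplasmic ring, well-averaged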
# Numbers without * were called inactive; nt = no result given.
SMILES,S1P4 antag,MDM2 E3 inh,S1P3 antagonist,S1P4 ag,Hsp70 activator,Dynein transport
O=C(NCc1cccnc1)C(=O)Nc1ccc2c(c1)OCO2,1,13,-6,0,1,1.7
COc1ccc(/C=C/C(=O)c2ccc(Cl)s2)cc1O,7,-12,nt,0,0,-3.8*
Cc1cc(C)nc(S/C=C/C(=O)c2ccc(F)cc2)n1,17,59*,-7,0,nt,-0.92
CCOC(=O)C1C(c2ccc(OC)cc2)N(C)OC1(O)C(F)(F)F (stereo not given),3,7,-28,-2,0,1
Cc1ccc(CNC(=O)COC(=O)CCC(=O)c2cccs2)cc1,7,-6,-8,1,0,-0.71
COc1ccc2[nH]c(C(=O)O)c(CCNC(C)=O)c2c1,-18,40*,-20,-2,0,-0.41
Cc1ccccc1OCCN(C#N)c1nc(N(C)C)nc(N(C)C)n1,-13,-2,-9,0,0,0.58
CCOC(=O)C1CCN(C(=O)COC(=O)c2ccc3c(c2)C(=O)N(c2ccc(OCC)cc2)C3=O)CC1,-20,-11,-19,0,0,0.72
CC(C)c1ccc2c(c1)C1(NN=C(c3ccccc3)S1)C(=O)N2 (stereo not given),-5,45*,nt,0,1,-2
COC(=O)CSC1=C(C#N)C(=O)NC(c2ccccc2)S1 (stereo not given),6,40*,nt,1,0,-0.9
COc1ccc(S(=O)(=O)Nc2cc(C)ccn2)cc1OC,-6,2,115*,0,0,-0.33
CCCCSc1nnc(-c2c[nH]c3ccccc23)n1C,3,-9,101*,1,0,0.35
CCOC(=O)/C(=C/C=C1\Sc2cc(OCC)c(OCC)cc2N1CC)C(C)=O,-10,17,-14,-3,0,3.5
O=C1CC(=O)N(CCNc2ncc(C(F)(F)F)cc2Cl)C(=O)N1,-6,-21,nt,-2,0,0.019
COC(=O)c1ccccc1NC(=O)COC(=O)C1CCCCC1,0,nt,-1,0,nt,-0.11
O=C1CCCC(=O)N1c1ccc(O)cc1,-13,1,-7,2,0,-0.75
COc1cc(/C=C/C(=O)c2ccc(Cl)s2)cc(OC)c1O,15,8,nt,0,0,-4*
COc1ccc(-c2cc(C(=O)Nc3c(C)nn(Cc4ccccc4)c3C)no2)cc1,-2,14,nt,-2,0,-0.42
CCC(=O)NC(C)C(c1cccs1)N1CCN(c2ccccc2)CC1 (stereo not given),-5,-13,-20,-3,0,-0.11
Cn1c(CBr)c(C(=O)c2ccc([N+](=O)[O-])cc2)c(=O)n(C)c1=O,17,-9,-17,-1,nt,0.53
CCN1CCN(Cc2nc3c(c(=O)n(C)c(=O)n3C)n2C(C)C(C)=O)CC1 (stereo not given),-14,31*,nt,0,0,-0.33
CCn1c(SCC(=O)c2ccc(O)c(O)c2)nnc1-c1ccccc1OC,8,-11,74*,-1,0,0.59
CCSc1nc(O)cc(=O)n1CC,-20,-87,-6,-1,0,1.3
COc1ccc(C(=O)Nc2cc(=O)[nH]c3ncnn23)cc1,9,-2,-4,1,nt,-0.54
CC(C(=O)Nc1cccnc1)c1ccc([N+](=O)[O-])cc1 (stereo not given),-22,3,-11,3,0,-0.65
SMILES,S1P4 antag,MDM2 E3 inh,S1P3 antagonist,S1P4 ag,Hsp70 activator,Dynein transport
COc1cc(CN2CCN(Cc3ccc(C)cc3)C(CCO)C2)cc(OC)c1O (stereo not given),0,-11,-3,1,0,-0.35
CC(C)Cn1c(C(C)C)nc([N+](=O)[O-])c1S(=O)(=O)c1ccc(F)cc1,-4,-34,nt,1,0,-3.7*
Cc1cc2cc(C)c(SCC(=O)NCc3ccco3)nc2cc1C,-2,31*,-7,0,0,-0.15
COc1ccccc1-n1c(=O)c(C#N)c(-c2ccc([N+](=O)[O-])cc2)c2cc(C(=O)c3ccccc3O)cnc21,-3,nt,6,-1,nt,-0.32
Cn1c(CO)cnc1-c1ccccc1,4,-4,7,-1,nt,-0.46
Cc1nc2cc(C(=O)O)ccc2n1-c1ccccc1,-22,-16,5,0,0,3.3
COC(=O)Cn1c(=N)n(CCN2CCCCC2)c2ccccc21,-7,2,-6,0,0,-0.73
Cn1nc([N+](=O)[O-])c(C(C#N)c2ccccn2)c(Cl)c1=O (stereo not given),-5,-2,0,1,0,-5.9*
Cc1cc(O)c(-c2cc(O)c(C)cc2O)cc1O,16,0,13,-1,nt,-6*
O=C1OCC2=C1C(c1ccc(F)cc1)c1cc3c(cc1N2)OCCO3 (stereo not given),-2,-8,35*,1,1,-0.13
O=C1CC(c2cccc(Cl)c2)CC(O)=C1C=NC1CCCC1 (stereo not given),-4,32*,10,0,0,-0.49
CC(=O)NC(C)C(c1cccs1)N1CCN(c2ccccc2)CC1 (stereo not given),-13,-9,64*,4,0,0.95
Cc1ccc(SCCC(=O)OCC(=O)NCC2CCCCC2)cc1,-11,-58,-12,-2,0,-0.28
COC(=O)C1=C(N)Oc2cc(C)n(C)c(=O)c2C1c1ccc(Cl)cc1 (stereo not given),-8,-18,71*,-2,0,1.1
Cc1ccc(Nc2nnc(SCC3CCCCO3)s2)cc1 (stereo not given),-10,848*,0,0,0,0.71
Cc1cc(C)nc(SCNC(=O)c2ccc(F)cc2)n1,-13,18,-9,-1,0,-0.5
Cc1nnc(SCCN2CCOCC2)c2nn(-c3ccccc3F)c(C)c12,-13,79*,11,-1,0,-0.2
CCOc1ccccc1OCC(=O)Nc1nc2ccccc2[nH]1,-6,-8,-5,-3,0,0.71
C=C1C(=O)O[C@@H]2C[C@@H](C)[C@@H]3C=CC(=O)[C@@]3(C)[C@@H](OC(C)=O)[C@H]12,nt,35*,nt,nt,nt,-3.6*
O=C(O)c1ccc(S(=O)(=O)c2ccc3c(c2)C(=O)N(Cc2ccco2)C3=O)cc1,-10,11,106*,0,0,-1.1

# From PubChem BioAssay
